≈ marks a conversion by molar mass, not a printed value.
Assays:
[1] = tested on: Mycolicibacterium smegmatis; assay: Anti-tubercular activity against Mycobacterium smegmatis MC2 155 ATCC 700084 after 3 days by microdilution method; type: functional; conditions: MC2 155 ATCC 700084, 72 h
In short: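 M. smegmatis mc2155 grown in MB7H9 + 10% OADC at 37 °C with shaking to OD600 0.8. Inoculum set to 0.5 McFarland, diluted 1:100, and mixed 1:1 with two-fold serial dilutions in MB7H9. Plates incubated 3 days at 37 °C with growth and sterility controls. MIC taken as the lowest concentration with no visible growth.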

[2] = Cytotoxicity against human MDM assessed as cell viability after 3 days by Alamar blue dye-based fluorocytometric analysis relative to control; conditions: 72 h
[3] = tested on: Mycobacterium tuberculosis; assay: Antibacterial activity against Mycobacterium tuberculosis H37Rv ATCC 27294T assessed as isoniazid MIC at 0.25 ug/ml after 7 days by microdilution checkerboard assay; type: functional; conditions: 168 h
In short: (§1)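 Two-dimensional checkerboard in H37Rv at 10^5 CFU/ml in MB7H9/OADC. Partner drug (amikacin, EtBr, isoniazid, ofloxacin or rifampin) two-fold serially diluted across columns 3-11. Test compound two-fold serially diluted down rows 2-6. Plates incubated 7 days at 37 °C, then MTT added overnight. […] Run in triplicate.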

[4] = tested on: Mycobacterium tuberculosis; assay: Antibacterial activity against Mycobacterium tuberculosis H37Rv ATCC 27294T assessed as isoniazid MIC at 0.12 ug/ml after 7 days by microdilution checkerboard assay; type: functional; conditions: 168 h; in short: as §1
[5] = tested on: Mycobacterium tuberculosis; assay: Antibacterial activity against Mycobacterium tuberculosis H37Rv ATCC 27294T assessed as ethidium bromide MIC at 0.12 ug/ml after 7 days by microdilution checkerboard assay; type: functional; conditions: 168 h; in short: as §1
[6] = tested on: Mycobacterium tuberculosis; assay: Antibacterial activity against Mycobacterium tuberculosis H37Rv ATCC 27294T assessed as ethidium bromide MIC at 0.25 ug/ml after 7 days by microdilution checkerboard assay; type: functional; conditions: 168 h; in short: as §1
[7] = tested on: Mycobacterium tuberculosis; assay: Antibacterial activity against Mycobacterium tuberculosis H37Rv ATCC 27294T assessed as ethidium bromide MIC at 0.5 ug/ml after 7 days by microdilution checkerboard assay; type: functional; conditions: 168 h; in short: as §1
[8] = tested on: Mycobacterium tuberculosis; assay: Antibacterial activity against Mycobacterium tuberculosis H37Rv ATCC 27294T assessed as ethidium bromide MIC at 1 ug/ml after 7 days by microdilution checkerboard assay; type: functional; conditions: 168 h; in short: as §1
[9] = tested on: Mycobacterium tuberculosis; assay: Antibacterial activity against Mycobacterium tuberculosis H37Rv ATCC 27294T assessed as ethidium bromide MIC at 2 ug/ml after 7 days by microdilution checkerboard assay; type: functional; conditions: 168 h; in short: as §1
[10] = tested on: Mycobacterium tuberculosis; assay: Antibacterial activity against Mycobacterium tuberculosis H37Rv ATCC 27294T assessed as ethidium bromide MIC at 4 ug/ml after 7 days by microdilution checkerboard assay; type: functional; conditions: 168 h; in short: as §1
[11] = tested on: Mycobacterium tuberculosis; assay: Antibacterial activity against Mycobacterium tuberculosis H37Rv ATCC 27294T assessed as ethidium bromide MIC at 8 ug/ml after 7 days by microdilution checkerboard assay; type: functional; conditions: 168 h; in short: as §1
[12] = tested on: Mycobacterium tuberculosis; assay: Antibacterial activity against Mycobacterium tuberculosis H37Rv ATCC 27294T assessed as ofloxacin MIC at 0.12 ug/ml after 7 days by microdilution checkerboard assay; type: functional; conditions: 168 h; in short: as §1
[13] = tested on: Mycobacterium tuberculosis; assay: Antibacterial activity against Mycobacterium tuberculosis H37Rv ATCC 27294T assessed as ofloxacin MIC at 0.25 ug/ml after 7 days by microdilution checkerboard assay; type: functional; conditions: 168 h; in short: as §1
[14] = tested on: Mycobacterium tuberculosis; assay: Antibacterial activity against Mycobacterium tuberculosis H37Rv ATCC 27294T assessed as ofloxacin MIC at 0.5 ug/ml after 7 days by microdilution checkerboard assay; type: functional; conditions: 168 h; in short: as §1
[15] = tested on: Mycobacterium tuberculosis; assay: Antibacterial activity against Mycobacterium tuberculosis H37Rv ATCC 27294T assessed as ofloxacin MIC at 1 ug/ml after 7 days by microdilution checkerboard assay; type: functional; conditions: 168 h; in short: as §1
[16] = tested on: Mycobacterium tuberculosis; assay: Antibacterial activity against Mycobacterium tuberculosis H37Rv ATCC 27294T assessed as ofloxacin MIC at 2 ug/ml after 7 days by microdilution checkerboard assay; type: functional; conditions: 168 h; in short: as §1
[17] = tested on: Mycobacterium tuberculosis; assay: Antibacterial activity against Mycobacterium tuberculosis H37Rv ATCC 27294T assessed as ofloxacin MIC at 4 ug/ml after 7 days by microdilution checkerboard assay; type: functional; conditions: 168 h; in short: as §1
[18] = tested on: Mycobacterium tuberculosis; assay: Antibacterial activity against Mycobacterium tuberculosis H37Rv ATCC 27294T assessed as ofloxacin MIC at 8 ug/ml after 7 days by microdilution checkerboard assay; type: functional; conditions: 168 h; in short: as §1
[19] = tested on: Mycobacterium tuberculosis; assay: Antibacterial activity against Mycobacterium tuberculosis H37Rv ATCC 27294T assessed as amikacin MIC at 0.12 ug/ml after 7 days by microdilution checkerboard assay; type: functional; conditions: 168 h; in short: as §1
[20] = tested on: Mycobacterium tuberculosis; assay: Antibacterial activity against Mycobacterium tuberculosis H37Rv ATCC 27294T assessed as amikacin MIC at 0.25 ug/ml after 7 days by microdilution checkerboard assay; type: functional; conditions: 168 h; in short: as §1
[21] = tested on: Mycobacterium tuberculosis; assay: Antibacterial activity against Mycobacterium tuberculosis H37Rv ATCC 27294T assessed as amikacin MIC at 0.5 ug/ml after 7 days by microdilution checkerboard assay; type: functional; conditions: 168 h; in short: as §1
[22] = tested on: Mycobacterium tuberculosis; assay: Antibacterial activity against Mycobacterium tuberculosis H37Rv ATCC 27294T assessed as amikacin MIC at 1 ug/ml after 7 days by microdilution checkerboard assay; type: functional; conditions: 168 h; in short: as §1
[23] = tested on: Mycobacterium tuberculosis; assay: Antibacterial activity against Mycobacterium tuberculosis H37Rv ATCC 27294T assessed as amikacin MIC at 2 ug/ml after 7 days by microdilution checkerboard assay; type: functional; conditions: 168 h; in short: as §1
[24] = tested on: Mycobacterium tuberculosis; assay: Antibacterial activity against Mycobacterium tuberculosis H37Rv ATCC 27294T assessed as amikacin MIC at 4 ug/ml after 7 days by microdilution checkerboard assay; type: functional; conditions: 168 h; in short: as §1
[25] = tested on: Mycobacterium tuberculosis; assay: Anti-tubercular activity against Mycobacterium tuberculosis H37Rv ATCC 27294T after 7 days by mircodilution method; type: functional; conditions: 168 h
In short: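 H37Rv grown static in MB7H9 + 10% OADC at 37 °C to OD600 0.8, then diluted to about 10^5 cells/ml. Mixed 1:1 with two-fold serial dilutions in MB7H9/OADC and incubated 7 days at 37 °C. MTT added to final 2.5% and plates incubated overnight. MIC is the lowest concentration with no colour change. Run in triplicate.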

[26] = tested on: Mycobacterium tuberculosis; assay: Antibacterial activity against Mycobacterium tuberculosis H37Rv ATCC 27294T assessed as isoniazid MIC at 8 ug/ml after 7 days by microdilution checkerboard assay; type: functional; conditions: 168 h; in short: as §1
[27] = tested on: Mycobacterium tuberculosis; assay: Antibacterial activity against Mycobacterium tuberculosis H37Rv ATCC 27294T assessed as isoniazid MIC at 4 ug/ml after 7 days by microdilution checkerboard; type: functional; conditions: 168 h; in short: as §1
[28] = tested on: Mycobacterium tuberculosis; assay: Antibacterial activity against Mycobacterium tuberculosis H37Rv ATCC 27294T assessed as isoniazid MIC at 2 ug/ml after 7 days by microdilution checkerboard assay; type: functional; conditions: 168 h; in short: as §1
[29] = tested on: Mycobacterium tuberculosis; assay: Antibacterial activity against Mycobacterium tuberculosis H37Rv ATCC 27294T assessed as isoniazid MIC at 1 ug/ml after 7 days by microdilution checkerboard assay; type: functional; conditions: 168 h; in short: as §1
[30] = tested on: Mycobacterium tuberculosis; assay: Antibacterial activity against Mycobacterium tuberculosis H37Rv ATCC 27294T assessed as isoniazid MIC at 0.5 ug/ml after 7 days by microdilution checkerboard assay; type: functional; conditions: 168 h; in short: as §1
[31] = tested on: Mycobacterium tuberculosis; assay: Antibacterial activity against Mycobacterium tuberculosis H37Rv ATCC 27294T assessed as amikacin MIC at 8 ug/ml after 7 days by microdilution checkerboard assay; type: functional; conditions: 168 h; in short: as §1
[32] = tested on: Mycobacterium tuberculosis; assay: Antibacterial activity against Mycobacterium tuberculosis H37Rv ATCC 27294T assessed as rifampin MIC at 0.12 ug/ml after 7 days by microdilution checkerboard assay; type: functional; conditions: 168 h; in short: as §1
[33] = tested on: Mycobacterium tuberculosis; assay: Antibacterial activity against Mycobacterium tuberculosis H37Rv ATCC 27294T assessed as rifampin MIC at 0.25 ug/ml after 7 days by microdilution checkerboard assay; type: functional; conditions: 168 h; in short: as §1
[34] = tested on: Mycobacterium tuberculosis; assay: Antibacterial activity against Mycobacterium tuberculosis H37Rv ATCC 27294T assessed as rifampin MIC at 0.5 ug/ml after 7 days by microdilution checkerboard assay; type: functional; conditions: 168 h
In short: (§2)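 M. tuberculosis H37Rv grown in MB7H9 + 10% OADC at 37 °C to OD600 0.8; plates inoculated at 10^5 CFU/ml. Rifampicin two-fold serially diluted across columns, test compound two-fold diluted down rows (two-dimensional checkerboard). Sealed, 37 °C for seven days, then MTT added and incubated overnight. MIC read as no colour change. Triplicate.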

[35] = tested on: Mycobacterium tuberculosis; assay: Antibacterial activity against Mycobacterium tuberculosis H37Rv ATCC 27294T assessed as rifampin MIC at 1 ug/ml after 7 days by microdilution checkerboard assay; type: functional; conditions: 168 h; in short: as §2
[36] = tested on: Mycobacterium tuberculosis; assay: Antibacterial activity against Mycobacterium tuberculosis H37Rv ATCC 27294T assessed as rifampin MIC at 2 ug/ml after 7 days by microdilution checkerboard assay; type: functional; conditions: 168 h; in short: as §2
[37] = tested on: Mycobacterium tuberculosis; assay: Antibacterial activity against Mycobacterium tuberculosis H37Rv ATCC 27294T assessed as rifampin MIC at 4 ug/ml after 7 days by microdilution checkerboard assay; type: functional; conditions: 168 h; in short: as §2
[38] = tested on: Mycobacterium tuberculosis; assay: Antibacterial activity against Mycobacterium tuberculosis H37Rv ATCC 27294T assessed as rifampin MIC at 8 ug/ml after 7 days by microdilution checkerboard assay; type: functional; conditions: 168 h; in short: as §2

CCCSc1nnc(COc2ccccc2C2=NOC(c3ccc(Cl)cc3Cl)C2)n1NC(C)=O (stereo not drawn)
MIC [1]: 1 µg/mL (≈ 1.92 µM)
IC50 [2]: 128 µg/mL (≈ 245 µM)
MIC [3]: 0.1 µg/mL
MIC [4]: 0.1 µg/mL
MIC [5]: 12.5 µg/mL
MIC [6]: 12.5 µg/mL
MIC [7]: 12.5 µg/mL
MIC [8]: 6.25 µg/mL
MIC [9]: 0.781 µg/mL
MIC [10]: 0.195 µg/mL
MIC [11]: 0.195 µg/mL
MIC [12]: 1 µg/mL
MIC [13]: 1 µg/mL
MIC [14]: 1 µg/mL
MIC [15]: 0.25 µg/mL
MIC [16]: 0.0312 µg/mL
MIC [17]: 0.0156 µg/mL
MIC [18]: 0.0156 µg/mL
MIC [19]: 1 µg/mL
MIC [20]: 1 µg/mL
MIC [21]: 1 µg/mL
MIC [22]: 1 µg/mL
MIC [23]: 0.25 µg/mL
MIC [24]: 0.25 µg/mL
MIC [25]: 4 µg/mL (≈ 7.69 µM)
MIC [26]: 0.00078 µg/mL
MIC [27]: 0.00312 µg/mL
MIC [28]: 0.0125 µg/mL
MIC [29]: 0.05 µg/mL
MIC [30]: 0.1 µg/mL
MIC [31]: 0.0312 µg/mL
MIC [32]: 0.0625 µg/mL
MIC [33]: 0.0312 µg/mL
MIC [34]: 0.0312 µg/mL
MIC [35]: 0.0156 µg/mL
MIC [36]: 0.0156 µg/mL
MIC [37]: 0.0156 µg/mL
MIC [38]: 0.0156 µg/mL

Source: ChEMBL document CHEMBL3758168, “Hybrid triazoles: Design and synthesis as potential dual inhibitor of growth and efflux inhibition in tuberculosis” (Eur J Med Chem, 2016)
